Test results reported in ChEMBL document CHEMBL1125399, “Perfluorocarbon-based antidiabetic agents” (1992).

species on record: Mus musculus; test: Percent plasma glucose concentration of drug treated mice (ob/ob) relative to vehicle control animals; assay type: functional
In short: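 Female ob/ob mice, 10 weeks old, fed ad libitum, in groups of 7–11. Dosed po once daily for 4 days in 0.5% methyl cellulose vehicle. Decapitated the next morning; 0.1 mL blood into saline with Trasylol and EDTA; plasma glucose by autoanalyzer. Reciprocal-transformed (y = 160/x) harmonic mean given as % of vehicle. Bonferroni-adjusted comparisons.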

In order of rising Activity:
1. O=C(NCCCCCc1nn[n-]n1)C(F)(F)C(F)(F)C(F)(F)C(F)(F)C(F)(F)C(F)(F)C(F)(F)F.[Na+]  48%
2. O=C(Nc1ncccn1)C(F)(F)C(F)(F)C(F)(F)C(F)(F)C(F)(F)C(F)(F)C(F)(F)F  49%
3. O=C(NO)C(F)(F)C(F)(F)C(F)(F)C(F)(F)C(F)(F)C(F)(F)C(F)(F)F  52%
4. O=C(NCCCCCc1nn[nH]n1)C(F)(F)C(F)(F)C(F)(F)C(F)(F)C(F)(F)C(F)(F)C(F)(F)F  54%
5. O=C(Nc1ccc(Cc2nn[n-]n2)cc1)C(F)(F)C(F)(F)C(F)(F)C(F)(F)C(F)(F)C(F)(F)C(F)(F)F.[Na+]  55%
6. O=C(Nc1ccccn1)C(F)(F)C(F)(F)C(F)(F)C(F)(F)C(F)(F)C(F)(F)C(F)(F)F  56%
7. O=C(NCCCCCc1nn[nH]n1)C(F)(F)C(F)(F)C(F)(F)C(F)(F)C(F)(F)C(F)(F)C(F)(F)C(F)(F)F  57%
8. O=C(O)C(F)(F)C(F)(F)C(F)(F)C(F)(F)C(F)(F)C(F)(F)C(F)(F)F  60%
9. O=C(Nc1cccc(Cc2nn[nH]n2)c1)C(F)(F)C(F)(F)C(F)(F)C(F)(F)C(F)(F)C(F)(F)C(F)(F)F  60%
10. O=C(Nc1ccc(Cc2nnn[nH]2)cc1)C(F)(F)C(F)(F)C(F)(F)C(F)(F)C(F)(F)C(F)(F)C(F)(F)C(F)(F)C(F)(F)C(F)F  62%
11. O=C(NCCCCCc1nn[n-]n1)C(F)(F)C(F)(F)C(F)(F)C(F)(F)C(F)(F)C(F)(F)C(F)(F)C(F)(F)F.[Na+]  62%
12. O=C(NCCc1ccccn1)C(F)(F)C(F)(F)C(F)(F)C(F)(F)C(F)(F)C(F)(F)C(F)(F)F  63%
13. O=C(Nc1ccc(Cc2nnn[nH]2)cc1)C(F)(F)C(F)(F)C(F)(F)C(F)(F)C(F)(F)C(F)(F)C(F)(F)C(F)(F)F  63%
14. O=C(Nc1ccc(CCCc2nn[nH]n2)cc1)C(F)(F)C(F)(F)C(F)(F)C(F)(F)C(F)(F)C(F)(F)C(F)(F)F  63%
15. O=C(Nc1cccc2ncccc12)C(F)(F)C(F)(F)C(F)(F)C(F)(F)C(F)(F)C(F)(F)C(F)(F)F  64%
16. O=C(Nc1nn[nH]n1)C(F)(F)C(F)(F)C(F)(F)C(F)(F)C(F)(F)C(F)(F)C(F)(F)F  64%
17. O=C(Nc1ccc(Cc2nnn[nH]2)cc1)C(F)(F)C(F)(F)C(F)(F)C(F)(F)C(F)(F)C(F)(F)C(F)(F)C(F)F  65%
18. O=C(NCCc1nnn[nH]1)C(F)(F)C(F)(F)C(F)(F)C(F)(F)C(F)(F)C(F)(F)C(F)(F)C(F)(F)F  65%
19. NC(=O)C(F)(F)C(F)(F)C(F)(F)C(F)(F)C(F)(F)C(F)(F)C(F)(F)F  65%
20. O=C(Nc1ccccc1Cc1nn[nH]n1)C(F)(F)C(F)(F)C(F)(F)C(F)(F)C(F)(F)C(F)(F)C(F)(F)F  66%
21. OCC(F)(F)C(F)(F)C(F)(F)C(F)(F)C(F)(F)C(F)(F)C(F)F  67%
22. CN(C(=O)C(F)(F)C(F)(F)C(F)(F)C(F)(F)C(F)(F)C(F)(F)C(F)(F)F)c1ccc(Cc2nnn(C)n2)cc1  70%
23. O=C(Nc1cccc(Cc2nn[n-]n2)c1)C(F)(F)C(F)(F)C(F)(F)F.[Na+]  71%
24. O=C(Nc1ccc(Cc2nnn[nH]2)cc1)C(F)(F)C(F)(F)C(F)(F)C(F)(F)C(F)(F)C(F)(F)C(F)(F)C(F)(F)C(F)(F)F  71%
25. CCOC(=O)C(F)(F)C(F)(F)C(F)(F)C(F)(F)C(F)(F)C(F)(F)C(F)(F)F  72%
26. O=C(Nc1ccc(CCCc2nn[nH]n2)cc1)C(F)(F)C(F)(F)C(F)(F)F  72%
27. O=C(Nc1ccc(CCCCc2nn[nH]n2)cc1)C(F)(F)C(F)(F)C(F)(F)C(F)(F)C(F)(F)C(F)(F)C(F)(F)F  73%
28. O=C(Nc1ccccc1)C(F)(F)C(F)(F)C(F)(F)C(F)(F)C(F)(F)C(F)(F)C(F)(F)F  74%
29. O=C(Nc1cccnc1)C(F)(F)C(F)(F)C(F)(F)C(F)(F)C(F)(F)C(F)(F)C(F)(F)F  74%
30. O=C(Nc1ccc(Cc2nn[nH]n2)cc1)c1c(F)c(F)c(F)c(F)c1F  75%
31. O=C(Nc1ccc(CCc2nn[nH]n2)cc1)C(F)(F)C(F)(F)C(F)(F)F  76%
32. O=C(N1CCN(c2ccccn2)CC1)C(F)(F)C(F)(F)C(F)(F)C(F)(F)C(F)(F)C(F)(F)C(F)(F)F  76%
33. O=C(N(Cc1ccccc1)c1cccc(Cc2nn[nH]n2)c1)C(F)(F)C(F)(F)C(F)(F)F  78%
34. O=C(Nc1ccc(Cc2nn[nH]n2)cc1)c1cc(C(F)(F)F)cc(C(F)(F)F)c1  82%
35. O=C(Nc1ccc(-c2nn[nH]n2)cc1)C(F)(F)C(F)(F)C(F)(F)C(F)(F)C(F)(F)C(F)(F)C(F)(F)F  82%
36. O=C(Nc1ccc(Cc2nnnn2Cc2ccccc2)cc1)C(F)(F)C(F)(F)C(F)(F)C(F)(F)C(F)(F)C(F)(F)C(F)(F)F  82%
37. NCC(F)(F)C(F)(F)C(F)(F)C(F)(F)C(F)(F)C(F)(F)C(F)(F)F  84%
38. O=C(Nc1ccccc1Cc1nn[n-]n1)C(F)(F)C(F)(F)C(F)(F)F.[Na+]  84%
39. O=C(Nc1ccccc1O)C(F)(F)C(F)(F)C(F)(F)C(F)(F)C(F)(F)C(F)(F)C(F)(F)F  85%
40. O=C(Nc1ccc(Cc2nnn[nH]2)cc1)C(F)(F)C(F)(F)F  86%
41. O=C(Nc1cccc(Cc2nn[nH]n2)c1)C(F)(F)C(F)(F)C(F)(F)F  86%
42. O=C(N1CCc2ccccc2C1)C(F)(F)C(F)(F)C(F)(F)C(F)(F)C(F)(F)C(F)(F)C(F)(F)F  87%
43. O=C(NCC(F)(F)C(F)(F)C(F)(F)F)c1ccc(Cc2nn[nH]n2)cc1  90%
44. O=C(NCCCCCc1nnn[nH]1)C(F)(F)C(F)(F)C(F)(F)F  91%
45. O=C(Nc1ccc(F)cc1)C(F)(F)C(F)(F)C(F)(F)C(F)(F)C(F)(F)C(F)(F)C(F)(F)F  91%
46. O=C(Nc1ccccc1Cc1nn[nH]n1)C(F)(F)C(F)(F)C(F)(F)F  91%
47. O=C(Nc1ccc(Cc2nnn[nH]2)cc1)C(F)(F)C(F)(F)C(F)(F)C(F)(F)F  92%
48. O=C(Nc1ccc(Cc2nnn[nH]2)cc1)C(F)(F)C(F)(F)C(F)(F)C(F)(F)C(F)(F)C(F)(F)F  93%
49. O=C(NCC(F)(F)C(F)(F)C(F)(F)F)c1cccc(Cc2nn[nH]n2)c1  93%
50. Cc1csc(=N)n1C(=O)C(F)(F)C(F)(F)C(F)(F)C(F)(F)C(F)(F)C(F)(F)C(F)(F)F  94%
51. O=C(NCCCCCc1nnn[nH]1)C(F)(F)F  95%
52. O=C(Nc1ccc(Cc2nn[nH]n2)cc1)C(F)(F)C(F)(F)C(F)(F)F  96%
53. CCCCCCCCC(=O)NCCCCCc1nnn[nH]1  100%
54. O=C(O)C(F)(F)C(F)(F)C(F)(F)F  101%
55. O=C(Nc1ccc(Cc2nnn[nH]2)cc1)C(F)(F)F  104%
56. O=C(NCc1ccccc1)C(F)(F)C(F)(F)C(F)(F)C(F)(F)C(F)(F)C(F)(F)C(F)(F)F  106%
57. CCCCCCCCCCCCCCCCCC(=O)Nc1ccc(Cc2nn[nH]n2)cc1  108%
58. O=C(N1CCCc2ccccc21)C(F)(F)C(F)(F)C(F)(F)C(F)(F)C(F)(F)C(F)(F)C(F)(F)F  115%
59. O=C(Nc1ccc(CCc2nn[nH]n2)cc1)C(F)(F)C(F)(F)C(F)(F)C(F)(F)C(F)(F)C(F)(F)C(F)(F)F  119%
60. COc1ccc2c(c1)CCCN2C(=O)C(F)(F)C(F)(F)C(F)(F)C(F)(F)C(F)(F)C(F)(F)C(F)(F)F  132%
